In general, T/C refers to the result in the treated group divided by that in the control group, in per cent.

Data set [1] concerns L1210. As to the kind of experiment: Antileukemic activity against mouse L1210 cells allografted in female BDF1 mouse assessed as host mean survival time at 50 mg/kg, ip administered daily for 9 days as Klucel suspension starting 24 hrs after tumor inoculation relative to control. It counts as functional. Particulars: route intraperitoneal. Put shortly:
(§1)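 L1210 leukemia given as an ascitic fluid cell inoculum, ip, to mice of the strain and sex in each line. Test material was given ip for nine daily doses starting 24 h after inoculation, in a Klucel (hydroxypropylcellulose) suspension. Read-out is mean survival time as %T/C versus controls, with >125 taken as significant.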

For data set [2], the system named is P388. As to the kind of experiment: Antitumor activity against mouse P388 cells allografted in female BDF1 mouse assessed as disease cures by measuring 30-days host survival at 12.5 mg/kg, ip administered daily for 9 days as Klucel suspension starting 24 hrs after tumor inoculation relative to control. Particulars: route intraperitoneal. Format: functional. In a few lines: (§2)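 P388 leukemia given as an ascitic fluid cell inoculum, ip, to mice of the strain and sex in each line. Nine daily ip doses were given in a Klucel (hydroxypropylcellulose) suspension, starting 24 h after inoculation. Read-out is median survival time as %T/C, with >125 taken as significant; a "cure" means 30-day survival.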

The subject of data set [3] is Mus musculus. As to the kind of experiment: Toxicity in female CDF1 mouse allografted with mouse P388 cells assessed as animal survival at 50 mg/kg, ip administered daily for 9 days as Klucel suspension starting 24 hrs after tumor inoculation. It counts as organism-based. The arrangement: dose 50 mg/kg, route intraperitoneal. Particulars: in vivo. In a few lines: (§3)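 P-388 leukemia ascitic fluid inoculated ip. Compound given ip as a suspension in Klucel (hydroxypropylcellulose), once daily for nine doses beginning 24 h post-inoculation. Acute toxicity assessed as toxicity-day survivors per group. Survival was followed up to 30 days, with 30-day survival counted as "cure". Follows NCI screening protocols.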

In data set [4] the test system is L1210. As to the kind of experiment: Antileukemic activity against mouse L1210 cells allografted in female BDF1 mouse assessed as host mean survival time at 100 mg/kg, ip administered daily for 9 days as Klucel suspension starting 24 hrs after tumor inoculation relative to control. Format: functional. Particulars: route intraperitoneal. Put shortly: as §1
The subject of data set [5] is Mus musculus. As to the kind of experiment: Toxicity in male CDF1 mouse allografted with mouse P388 cells assessed as animal survival at 25 mg/kg, ip administered daily for 9 days as Klucel suspension starting 24 hrs after tumor inoculation. Format: organism-based. The arrangement: dose 25 mg/kg, route intraperitoneal. Particulars: in vivo. Put shortly:
as §3

Data set [6] has as its system P388. As to the kind of experiment: Antitumor activity against mouse P388 cells allografted in female BDF1 mouse assessed as disease cures by measuring 30-days host survival at 6.25 mg/kg, ip administered daily for 9 days as Klucel suspension starting 24 hrs after tumor inoculation relative to control. Format: functional. Particulars: route intraperitoneal. In a few lines:
as §2

For data set [7], the system named is Mus musculus. As to the kind of experiment: Toxicity in male CDF1 mouse allografted with mouse P388 cells assessed as animal survival at 12.5 mg/kg, ip administered daily for 9 days as Klucel suspension starting 24 hrs after tumor inoculation. Particulars: in vivo. Format: organism-based. The arrangement: dose 12.5 mg/kg, route intraperitoneal. In a few lines: as §3

Data set [8] has as its system Mus musculus. As to the kind of experiment: Toxicity in female BDF1 mouse allografted with mouse L1210 cells assessed as animal survival at 200 mg/kg, ip administered daily for 9 days as Klucel suspension starting 24 hrs after tumor inoculation measured on fifth day. It counts as organism-based. Also noted: dose 200 mg/kg, route intraperitoneal. Particulars: in vivo. In a few lines: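 L1210 leukemia passaged as ascitic fluid and inoculated ip. Test agent given ip as a Klucel (hydroxypropylcellulose) suspension, nine daily doses starting 24 h after tumor inoculation. Acute toxicity read as toxicity-day survivors per group (out of 6), recorded on day 5. Animal weight difference T − C was also recorded. Follows NCI screening protocols.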

In data set [9] the test system is P388. As to the kind of experiment: Antitumor activity against mouse P388 cells allografted in female CDF1 mouse assessed as change in body weight at 50 mg/kg, ip administered daily for 9 days as Klucel suspension starting 24 hrs after tumor inoculation. Format: functional. Particulars: route intraperitoneal. In a few lines:
(§4)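 Ascitic fluid carrying P388 cells was inoculated ip. Compound was given ip in nine daily doses, starting 24 h after inoculation, in Klucel (hydroxypropylcellulose) suspension or in saline with Tween-80. Body-weight difference (treated minus control) was recorded on day 5. Survival was scored as %T/C of median survival time, and 30-day survival counted as cure.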

Data set [10] concerns P388. As to the kind of experiment: Antitumor activity against mouse P388 cells allografted in male CDF1 mouse assessed as change in body weight at 25 mg/kg, ip administered daily for 9 days as Klucel suspension starting 24 hrs after tumor inoculation. It counts as functional. Particulars: route intraperitoneal. In a few lines:
as §4

`CC(=O)OCc1c(COC(C)=O)c(-c2ccccc2)n2c1CCC2`: the T/C was determined as 114% in the data set on L1210 [1], 126% in the data set with P388 [2], 107% in the data set on L1210 [4] and 107% with P388 [6]. Also, the Activity result is listed as “Non-toxic” in the data set on Mus musculus [3]; “Non-toxic” with Mus musculus [5]; “Non-toxic” with Mus musculus [7]; “Toxic” with Mus musculus [8]; -2.5 g with P388 [9]; -1.2 g with P388 [10].

The values above are taken from ChEMBL document CHEMBL3244396, “Synthesis and antileukemic activity of 5-substituted 2,3-dihydro-6,7-bis(hydroxymethyl)-1H-pyrrolizine diesters” (J Med Chem, 1977).
